Source: ChEMBL document CHEMBL1148736, “N-Acylthiadiazolines, a new class of liver X receptor agonists with selectivity for LXRbeta” (J Med Chem, 2007)
Calls of active or inactive are those of the source. The rule behind the calls is not given here.

Key:
[1] = biological target: T1, Oxysterols receptor LXR-alpha (Homo sapiens) (UniProt Q13133); assay: Displacement of [3H]T-0901317 from GAL-linked human LXRalpha expressed in THP1 cells at 20 uM by SPA relative to GW-3965; assay type: cell-based; details: THP-1
T1 sequence (whole entry): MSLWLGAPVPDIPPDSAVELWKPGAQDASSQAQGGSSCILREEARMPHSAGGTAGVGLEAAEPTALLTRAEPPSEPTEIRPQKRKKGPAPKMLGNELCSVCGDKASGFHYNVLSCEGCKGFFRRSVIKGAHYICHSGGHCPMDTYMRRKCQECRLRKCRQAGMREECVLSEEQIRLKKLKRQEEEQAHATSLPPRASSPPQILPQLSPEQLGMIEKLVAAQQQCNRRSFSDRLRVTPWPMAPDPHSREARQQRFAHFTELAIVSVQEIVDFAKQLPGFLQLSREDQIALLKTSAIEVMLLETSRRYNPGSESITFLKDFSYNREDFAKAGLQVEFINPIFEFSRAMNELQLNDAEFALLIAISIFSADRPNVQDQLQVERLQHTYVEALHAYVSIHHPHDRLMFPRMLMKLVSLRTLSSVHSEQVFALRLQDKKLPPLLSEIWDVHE
In short: (§1)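 Scintillation proximity displacement with His-tagged hLXRα or hLXRβ LBD (200 ng/well) and 30 nM [3H]T0901317. Beads 0.2 mg/well in phosphate buffer with EDTA, NaCl, DTT, CHAPS, 10% glycerol. 12-point curves from 20 µM; shaken 3 h at room temperature. No-competitor wells = 100% binding; nonspecific binding without protein. Efficacy = maximal displacement relative to reference dual agonist.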

[2] = biological target: T2, Oxysterols receptor LXR-beta (Homo sapiens) (UniProt P55055); assay: Displacement of [3H]T-0901317 from GAL-linked human LXRbeta expressed in THP1 cells at 20 uM by SPA relative to GW-3965; assay type: cell-based; details: THP-1; in short: as §1
T2 sequence (whole entry): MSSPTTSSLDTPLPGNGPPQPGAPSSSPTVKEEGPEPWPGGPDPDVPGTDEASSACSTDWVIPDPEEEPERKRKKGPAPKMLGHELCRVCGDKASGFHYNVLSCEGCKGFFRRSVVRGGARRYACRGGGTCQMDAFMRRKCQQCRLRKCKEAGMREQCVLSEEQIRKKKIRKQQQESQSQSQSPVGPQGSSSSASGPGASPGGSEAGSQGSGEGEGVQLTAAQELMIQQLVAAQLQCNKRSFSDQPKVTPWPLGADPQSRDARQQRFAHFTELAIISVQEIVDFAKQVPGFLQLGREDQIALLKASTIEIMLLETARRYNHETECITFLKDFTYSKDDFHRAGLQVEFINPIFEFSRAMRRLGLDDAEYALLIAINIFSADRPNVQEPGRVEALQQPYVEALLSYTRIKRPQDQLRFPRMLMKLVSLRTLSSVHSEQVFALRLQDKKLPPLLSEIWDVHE

THP-1 [3] = assay: Increase in ABCA1 gene expression in THP1 cells at 1 uM relative to GW-3965; assay type: functional, Homo sapiens
In short: (§2)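 THP-1 cells differentiated with 40 ng/mL PMA for 1 day, then switched to RPMI with 2% lipoprotein-deficient FBS. Compound added 6 h later at 1 or 10 µM in DMSO, incubated 24 h. ABCA1 mRNA by one-step TaqMan qRT-PCR, triplicate, multiplexed with 36B4; fold induction vs DMSO, expressed relative to reference dual agonist.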

THP-1 [4] = assay: Increase in ABCA1 gene expression in THP1 cells at 10 uM relative to GW-3965; assay type: functional, Homo sapiens; in short: as §2
[5] = biological target: T1, Oxysterols receptor LXR-alpha (Homo sapiens); assay: Activity at human LXRalpha by Gal4 transactivation assay relative to GW-3965
In short: (§3)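 GAL4 DBD fused to hLXRα or hLXRβ LBD in pcDNA3, co-transfected into HepG2 with luciferase reporter. Cells in DMEM with 10% lipoprotein-deficient FBS, 7.5 µM lovastatin, 100 µM mevalonic acid. Ligand added 24 h post-transfection as 11-point curves from 10 µM; luciferase read after 16 h. Run in quadruplicate. %E = max fold induction vs max fold induction of reference dual agonist in same experiment.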

[6] = biological target: T2, Oxysterols receptor LXR-beta (Homo sapiens); assay: Agonist activity at GAL-linked human LXRbeta expressed in THP1 cells assessed as stimulation of co-activator recruitment by FRET assay relative to GW-3965; assay type: functional
In short: (§4)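 Cell-free TR-FRET coactivator recruitment: 20 nM His-tagged hLXRα or hLXRβ, 300 nM biotinylated SRC-1 peptide, Eu-anti-His antibody, APC-streptavidin. 12-point curves from 20 µM; 1 h at 37 °C. Duplicate. %E = maximal coactivator recruitment relative to reference dual agonist in same experiment.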

[7] = biological target: T1, Oxysterols receptor LXR-alpha (Homo sapiens); assay: Agonist activity at GAL-linked human LXRalpha expressed in THP1 cells assessed as stimulation of co-activator recruitment by FRET assay relative to GW-3965; assay type: functional; in short: as §4
[8] = biological target: T2, Oxysterols receptor LXR-beta (Homo sapiens); assay: Activity at human LXRbeta by Gal4 transactivation assay relative to GW-3965; in short: as §3
[9] = biological target: T3, Oxysterols receptor LXR-beta (Homo sapiens, UniProt P55055); assay: Agonist activity at GAL-linked human LXRbeta expressed in THP1 cells assessed as stimulation of co-activator recruitment by FRET assay; assay type: functional; in short: as §4
T3 sequence (P55055 whole entry): T2 sequence (whole entry)

[10] = biological target: T4, Oxysterols receptor LXR-alpha (Homo sapiens, UniProt Q13133); assay: Agonist activity at GAL-linked human LXRalpha expressed in THP1 cells assessed as stimulation of coactivator recruitment by FRET assay; assay type: functional; in short: as §4
T4 sequence (Q13133 whole entry): T1 sequence (whole entry)

[11] = biological target: T3, Oxysterols receptor LXR-beta; assay: Activity at human LXRbeta by Gal4 transactivation assay; in short: as §3
[12] = biological target: T4, Oxysterols receptor LXR-alpha; assay: Activity at human LXRalpha by Gal4 transactivation assay; in short: as §3
Macrophage = assay: Induction of APO-AI-dependent cholesterol efflux in mouse macrophages; assay type: functional, cell-based
In short: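 Peritoneal macrophages labelled 24 h with [3H]cholesterol (1.0 µCi/mL) plus ACAT inhibitor 58-035 (2 µg/mL), with compound. Then 2–4 h equilibration in label-free medium with compound. Efflux for 4 h into DMEM/0.2% BSA with or without apoAI (15 µg/mL). apoAI-dependent efflux = medium radioactivity as % of total cell plus medium. Triplicate.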

Hepatocyte = assay: Induction on FAS gene expression in human primary hepatocytes at 1 uM; assay type: functional, cell-based
In short: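 Primary human hepatocytes treated with 1 µM compound; FAS mRNA measured by TaqMan-based qRT-PCR.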

Row | SMILES | Efficacy [1] [%] | Efficacy [2] [%] | Activity (THP-1 [3]) [%] | Activity (THP-1 [4]) [%] | Efficacy [5] [%] | Activity [6] [%] | Efficacy [7] [%] | Efficacy [8] [%] | EC50 [9] [µM] | Efficacy [6] [%] | EC50 [10] [µM] | EC50 [11] [µM] | EC50 [12] [µM] | Activity (Macrophage) | Activity (Hepatocyte)
1 | COc1cccc([C@@H]2SC(c3ccc(Cl)cc3)=NN2C(=O)c2c(F)cc(F)cc2F)c1OC | < 15 | < 15 | 0 | 0 | < 15 | < 15 | < 15 | < 15 | – | – | – | – | – | – | –
2 | COc1cccc(C2SC(c3ccc(F)cc3)=NN2C(=O)c2c(F)ccc(F)c2F)c1OC (stereo not given) | – | – | 35 | 42 | – | – | < 15 | – | 0.97 | 74 | – | – | – | – | –
3 | COc1ccccc1C1(C)SC(c2ccc(F)cc2)=NN1C(=O)c1c(F)cc(F)cc1F (stereo not given) | – | – | – | – | – | – | < 15 | – | 4 | 50 | – | – | – | – | –
4 | COc1cccc(C2SC(c3ccc(F)cc3)=NN2C(=O)c2c(F)cc(Br)cc2F)c1OC (stereo not given) | – | – | – | 42 | – | – | 43 | – | 0.16 | 92 | 0.9 | – | – | – | –
5 | COc1cccc([C@H]2SC(c3ccc(Cl)cc3)=NN2C(=O)c2c(F)cc(F)cc2F)c1OC | 80 | 100 | 39 | 60 | 41 | – | 64 | 98 | 0.067 | 94 | 1.6 | 0.063 | 0.346 | Active | –
6 | COc1cccc(C2SC(c3ccc(F)c(F)c3)=NN2C(=O)c2cccc(F)c2)c1OC (stereo not given) | – | – | 27 | 47 | – | – | 30 | – | 0.56 | 83 | 1.5 | – | – | – | –
7 | COc1cccc(C2SC(c3ccc(F)cc3)=NN2C(=O)c2cc(F)c(F)c(OC)c2F)c1OC (stereo not given) | – | – | 30 | 59 | – | – | 64 | – | 0.081 | 100 | 0.7 | – | – | – | –
8 | COc1cc(F)ccc1C1SC(c2ccc(F)cc2)=NN1C(=O)c1c(F)cc(F)cc1F (stereo not given) | – | – | 99 | 59 | – | – | 92 | – | 0.006 | 100 | 0.07 | – | – | – | –
9 | O=C(c1c(F)cc(F)cc1F)N1N=C(c2ccc(Cl)cc2)SC1c1ccccc1OC(F)(F)F (stereo not given) | – | – | – | 23 | – | – | < 15 | – | 3.4 | 31 | – | – | – | – | –
10 | O=C(c1c(F)cc(F)cc1F)N1N=C(c2ccc(Cl)cc2)SC1c1cccc2c1OC(F)(F)O2 (stereo not given) | – | – | 35 | 61 | – | – | 71 | – | 0.8 | 74 | 3.9 | – | – | – | –
11 | COc1cccc(C2SC(c3ccc(F)cc3)=NN2C(=O)c2cc(F)ccc2C)c1OC (stereo not given) | – | – | 21 | 32 | – | – | 46 | – | 0.14 | 90 | 2.4 | – | – | – | –
12 | COc1cccc(C2SC(c3ccc(F)cc3)=NN2C(=O)c2cc(F)c(F)cc2F)c1OC (stereo not given) | – | – | 30 | 48 | – | – | < 15 | – | 0.6 | 40 | – | – | – | – | –
13 | COc1cc(F)c(C(=O)N2N=C(c3ccc(F)cc3)SC2c2cccc(OC)c2OC)c(F)c1 (stereo not given) | – | – | 81 | 42 | – | – | 47 | – | 0.17 | 100 | 0.9 | – | – | – | –
14 | COc1cccc(C2SC(c3ccc(Cl)cc3)=NN2C(=O)c2ccc(F)cc2F)c1OC (stereo not given) | – | – | 23 | 40 | – | – | 50 | – | 0.98 | 80 | 6.7 | – | – | – | –
15 | COc1cccc(C2SC(c3ccc(C)cc3)=NN2C(=O)c2c(F)cc(F)cc2F)c1OC (stereo not given) | – | – | 24 | 34 | – | – | 52 | – | 0.2 | 98 | 1.4 | – | – | – | –
16 | COc1cccc(C2SC(c3ccc(Cl)cc3)=NN2C(=O)c2c(F)cc(F)cc2F)c1 (stereo not given) | – | – | – | – | – | – | < 15 | – | 3.7 | 60 | – | – | – | – | –
17 | O=C(c1c(F)cc(F)cc1F)N1N=C(c2ccc(F)cc2)SC1c1ccccc1OC(F)F (stereo not given) | – | – | 26 | – | – | – | 76 | – | 0.15 | 90 | 1.9 | – | – | – | –
18 | O=S(=O)(c1ccccc1)N(CC(F)(F)F)c1ccc(C(O)(C(F)(F)F)C(F)(F)F)cc1 | – | – | – | – | – | – | – | – | – | – | – | – | – | – | Active
19 | COc1cccc(C2SC(c3ccc(Cl)cc3)=NN2C(=O)c2ccccc2F)c1OC (stereo not given) | – | – | – | – | – | – | < 15 | – | 7.7 | 48 | – | – | – | – | –
20 | COc1cccc(C2SC(c3ccc(F)cc3)=NN2C(=O)c2cc(F)cc(F)c2)c1OC (stereo not given) | – | – | 21 | 37 | – | – | 40 | – | 0.47 | 95 | 2.1 | – | – | – | –
21 | COc1cccc(C2SC(c3ccc(F)cc3)=NN2C(=O)c2cccc(Cl)c2)c1OC (stereo not given) | – | – | 13 | 36 | – | – | < 15 | – | 0.25 | 82 | – | – | – | – | –
22 | COc1ccccc1C1SC(c2ccc(Cl)cc2)=NN1C(=O)c1c(F)cc(F)cc1F (stereo not given) | – | – | 57 | 54 | – | – | 80 | – | 0.035 | 110 | 0.18 | – | – | – | –
23 | COc1cccc(C2SC(c3ccc(Cl)cc3)=NN2C(=O)c2ccccc2)c1OC (stereo not given) | – | – | – | – | – | < 15 | < 15 | – | – | – | – | – | – | – | –
24 | O=C(O)Cc1cccc(OCCCN(Cc2cccc(C(F)(F)F)c2Cl)CC(c2ccccc2)c2ccccc2)c1 | 100 | 100 | 100 | 100 | 100 | – | 100 | 100 | 0.027 | 100 | 0.097 | 0.004 | 0.066 | – | Active
25 | COc1cccc(C2SC(c3ccc(Cl)c(Cl)c3)=NN2C(=O)c2c(F)cc(F)cc2F)c1OC (stereo not given) | – | – | 18 | 46 | – | – | < 15 | – | > 10 | 51 | – | – | – | – | –
